The results in this text go back to ChEMBL document CHEMBL1134569, “Synthesis and in vitro and in vivo antimalarial activity of new 4-anilinoquinolines” (J Med Chem, 2001).

Data set [1] is described as follows: Cytotoxicity upon MPMs (mouse peritoneal macrophages) at 8 uM concentration; No toxicity. The method, boiled down:
(§1)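 Mouse peritoneal macrophages harvested 48 h after potato-starch stimulation and seeded at 30000 cells/well. After 24 h, washed and exposed to 2-fold drug dilutions in RPMI + 5% FCS (final DMSO below 0.5%) at 37 °C, 5% CO₂, for 7 days. Toxicity scored microscopically as toxic or not versus untreated controls.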

Data set [2] in a line: Cytotoxicity upon MRC-5 cells (diploid embryonic lung cell line) at 1.6 uM concentration. It is filed as cell-based, MRC5. Particulars: human; call rule not given here. The method, boiled down:
(§2)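 MRC-5 human diploid embryonic lung cells seeded at 5000/well, washed after 24 h, then given 2-fold drug dilutions in RPMI + 5% FCS (final DMSO below 0.5%). Incubated at 37 °C, 5% CO₂, for 7 days. MTT read-out at 540 nm, scored as percent absorbance reduction versus untreated controls.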

Data set [3] is described as follows: Cytotoxicity upon MRC-5 cells (diploid embryonic lung cell line) at 6.3 uM concentration. To be noted: human. It is filed as cell-based, MRC5. The method, boiled down: as §2
Data set [4] in a line: Cytotoxicity upon MPMs (mouse peritoneal macrophages) at 6.3 uM concentration; No toxicity. The method, boiled down: as §1
Data set [5] in a line: Cytotoxicity upon MRC-5 cells (diploid embryonic lung cell line) at 25 uM concentration. It is filed as cell-based, MRC5. To be noted: human. The method, boiled down:
as §2

Data set [6] can be described thus: Cytotoxicity upon MRC-5 cells (diploid embryonic lung cell line) at 1 uM concentration. It is filed as cell-based, MRC5. Particulars: human. The method, boiled down:
as §2

Data set [7] is described as follows: Cytotoxicity upon MRC-5 cells (diploid embryonic lung cell line) at 32 uM concentration. It is filed as cell-based, MRC5. To be noted: human. The method, boiled down: as §2
Data set [8] can be described thus: Cytotoxicity upon MRC-5 cells (diploid embryonic lung cell line) at 8 uM concentration. It is filed as cell-based, MRC5. Particulars: human. The method, boiled down: as §2
Data set [9] is described as follows: Cytotoxicity upon MPMs (mouse peritoneal macrophages) at 3.1 uM concentration; No toxicity. The method, boiled down:
as §1

Data set [10] in a line: Cytotoxicity upon MRC-5 cells (diploid embryonic lung cell line) at 3.1 uM concentration. It is filed as cell-based, MRC5. To be noted: human. The method, boiled down:
as §2

Data set [11] can be described thus: Cytotoxicity upon MPMs (mouse peritoneal macrophages) at 12.5 uM concentration; No toxicity. The method, boiled down:
as §1

Data set [12] is described as follows: Cytotoxicity upon MPMs (mouse peritoneal macrophages) at 2 uM concentration; No toxicity. The method, boiled down: as §1
The nature of data set [13]: Cytotoxicity upon MRC-5 cells (diploid embryonic lung cell line) at 12.5 uM concentration. It is filed as cell-based, MRC5. Particulars: human. The method, boiled down: as §2
The nature of data set [14]: Cytotoxicity upon MPMs (mouse peritoneal macrophages) at 32 uM concentration; No toxicity. The method, boiled down: as §1

With `CCN(CC)CCCC(C)Nc1ccnc2cc(Cl)ccc12` (centres undefined) [CHLOROQUINE], the NA result in data set [1], in data set [4], in [9], in data set [11], in data set [12] and in data set [14] was “Not Active” in each case. In [2], the cytotoxicity at 1.6 µM was found to be 0%. Also, the cytotoxicity at 6.3 µM in data set [3] worked out at 0%. In data set [5], the cytotoxicity at 25 µM turned out to be 0%. This molecule came in with a cytotoxicity at 1 µM in [6] of 0%. Also, the cytotoxicity at 32 µM in data set [7] was found to be 0%. The cytotoxicity at 8 µM in data set [8] is 0%. The cytotoxicity at 3.1 µM in data set [10] turned out to be 0%. The cytotoxicity at 12.5 µM in data set [13] was found to be 0%.
